Reference: ChEMBL document CHEMBL4011598, “Sulfonamides as Selective NaV1.7 Inhibitors: Optimizing Potency and Pharmacokinetics While Mitigating Metabolic Liabilities” (J Med Chem, 2017)
Converted amounts (≈) assume the structure as drawn.

Key:
[1] = target: Sodium channel protein type 5 subunit alpha (Homo sapiens, UniProt Q14524); experiment: Inhibition of human Nav1.5 expressed in HEK293 cells assessed as reduction in peak inward current by ionworks quattro electrophysiology assay; type: cell-based
[2] = Total clearance in rat at 0.5 mg/kg, iv; type: ADME, organism-based; conditions: in vivo
How it was run: (§1)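 Male rats given a single 0.5 mg/kg iv dose in DMSO. Unbound clearance (CLu) is total clearance divided by fu, the unbound fraction in plasma.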

[3] = Intrinsic clearance in rat liver microsomes at 1 uM after 1 to 40 mins in presence of NADPH by LC-MS/MS analysis; type: ADME, microsome; conditions: read-out: CLH
[4] = Total clearance in dog at 0.25 mg/kg, iv; type: ADME, organism-based, Canis lupus familiaris; conditions: in vivo
How it was run: (§2)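 Male dogs received a single 0.25 mg/kg iv dose in DMSO. Unbound clearance (CLu) is total clearance divided by fu, the unbound fraction in plasma.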

Canis familiaris = experiment: Unbound clearance in dog at 0.25 mg/kg, iv; type: ADME, organism-based, Canis lupus familiaris; conditions: in vivo; how it was run: as §2
PXR (NR1I2) = target: T1, PXR (NR1I2) (Homo sapiens, UniProt O75469); experiment: Activation of human PXR at 10 uM in presence of rifampicin; type: ADME; conditions: read-out: Activity
T1 sequence (O75469 whole entry): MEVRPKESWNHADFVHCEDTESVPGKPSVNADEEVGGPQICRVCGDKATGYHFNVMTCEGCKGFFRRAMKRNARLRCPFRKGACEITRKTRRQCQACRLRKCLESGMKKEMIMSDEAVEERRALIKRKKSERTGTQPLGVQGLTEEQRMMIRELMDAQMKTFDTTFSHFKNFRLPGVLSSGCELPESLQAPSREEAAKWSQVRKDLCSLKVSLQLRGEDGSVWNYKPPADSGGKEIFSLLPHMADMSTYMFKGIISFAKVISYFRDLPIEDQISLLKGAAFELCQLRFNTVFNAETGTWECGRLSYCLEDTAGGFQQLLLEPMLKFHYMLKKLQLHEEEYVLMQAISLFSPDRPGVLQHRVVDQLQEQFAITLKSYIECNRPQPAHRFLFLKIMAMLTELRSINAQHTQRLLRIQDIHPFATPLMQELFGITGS

[5] = Intrinsic clearance in human liver microsomes at 1 uM after 1 to 40 mins in presence of NADPH by LC-MS/MS analysis; type: ADME, microsome; conditions: read-out: CLH
Rattus norvegicus = experiment: Unbound clearance in rat at 0.5 mg/kg, iv; type: ADME, organism-based; conditions: in vivo; how it was run: as §1
[6] = target: Sodium channel protein type 9 subunit alpha (Homo sapiens, UniProt Q15858); experiment: Inhibition of human Nav1.7 expressed in HEK293 cells incubated for 3 to 5 mins at -125 mV holding potential by electrophysiology assay; type: cell-based
Cytochrome P450 3A4 [7] = target: T2, Cytochrome P450 3A4 (Homo sapiens, UniProt P08684); experiment: Inhibition of CYP3A4 (unknown origin); type: ADME
Cytochrome P450 3A4 [8] = target: T2, Cytochrome P450 3A4; experiment: Induction of CYP3A4 in human hepatocytes at 10 uM relative to rifampicin
[9] = Aqueous solubility of the compound in PBS after 48 hrs by shake flask method; type: physicochemical
[10] = Intrinsic clearance in dog liver microsomes; type: ADME, Canis lupus familiaris, microsome; conditions: read-out: CLH

Sequence of Sodium channel protein type 5 subunit alpha (Q14524 whole entry): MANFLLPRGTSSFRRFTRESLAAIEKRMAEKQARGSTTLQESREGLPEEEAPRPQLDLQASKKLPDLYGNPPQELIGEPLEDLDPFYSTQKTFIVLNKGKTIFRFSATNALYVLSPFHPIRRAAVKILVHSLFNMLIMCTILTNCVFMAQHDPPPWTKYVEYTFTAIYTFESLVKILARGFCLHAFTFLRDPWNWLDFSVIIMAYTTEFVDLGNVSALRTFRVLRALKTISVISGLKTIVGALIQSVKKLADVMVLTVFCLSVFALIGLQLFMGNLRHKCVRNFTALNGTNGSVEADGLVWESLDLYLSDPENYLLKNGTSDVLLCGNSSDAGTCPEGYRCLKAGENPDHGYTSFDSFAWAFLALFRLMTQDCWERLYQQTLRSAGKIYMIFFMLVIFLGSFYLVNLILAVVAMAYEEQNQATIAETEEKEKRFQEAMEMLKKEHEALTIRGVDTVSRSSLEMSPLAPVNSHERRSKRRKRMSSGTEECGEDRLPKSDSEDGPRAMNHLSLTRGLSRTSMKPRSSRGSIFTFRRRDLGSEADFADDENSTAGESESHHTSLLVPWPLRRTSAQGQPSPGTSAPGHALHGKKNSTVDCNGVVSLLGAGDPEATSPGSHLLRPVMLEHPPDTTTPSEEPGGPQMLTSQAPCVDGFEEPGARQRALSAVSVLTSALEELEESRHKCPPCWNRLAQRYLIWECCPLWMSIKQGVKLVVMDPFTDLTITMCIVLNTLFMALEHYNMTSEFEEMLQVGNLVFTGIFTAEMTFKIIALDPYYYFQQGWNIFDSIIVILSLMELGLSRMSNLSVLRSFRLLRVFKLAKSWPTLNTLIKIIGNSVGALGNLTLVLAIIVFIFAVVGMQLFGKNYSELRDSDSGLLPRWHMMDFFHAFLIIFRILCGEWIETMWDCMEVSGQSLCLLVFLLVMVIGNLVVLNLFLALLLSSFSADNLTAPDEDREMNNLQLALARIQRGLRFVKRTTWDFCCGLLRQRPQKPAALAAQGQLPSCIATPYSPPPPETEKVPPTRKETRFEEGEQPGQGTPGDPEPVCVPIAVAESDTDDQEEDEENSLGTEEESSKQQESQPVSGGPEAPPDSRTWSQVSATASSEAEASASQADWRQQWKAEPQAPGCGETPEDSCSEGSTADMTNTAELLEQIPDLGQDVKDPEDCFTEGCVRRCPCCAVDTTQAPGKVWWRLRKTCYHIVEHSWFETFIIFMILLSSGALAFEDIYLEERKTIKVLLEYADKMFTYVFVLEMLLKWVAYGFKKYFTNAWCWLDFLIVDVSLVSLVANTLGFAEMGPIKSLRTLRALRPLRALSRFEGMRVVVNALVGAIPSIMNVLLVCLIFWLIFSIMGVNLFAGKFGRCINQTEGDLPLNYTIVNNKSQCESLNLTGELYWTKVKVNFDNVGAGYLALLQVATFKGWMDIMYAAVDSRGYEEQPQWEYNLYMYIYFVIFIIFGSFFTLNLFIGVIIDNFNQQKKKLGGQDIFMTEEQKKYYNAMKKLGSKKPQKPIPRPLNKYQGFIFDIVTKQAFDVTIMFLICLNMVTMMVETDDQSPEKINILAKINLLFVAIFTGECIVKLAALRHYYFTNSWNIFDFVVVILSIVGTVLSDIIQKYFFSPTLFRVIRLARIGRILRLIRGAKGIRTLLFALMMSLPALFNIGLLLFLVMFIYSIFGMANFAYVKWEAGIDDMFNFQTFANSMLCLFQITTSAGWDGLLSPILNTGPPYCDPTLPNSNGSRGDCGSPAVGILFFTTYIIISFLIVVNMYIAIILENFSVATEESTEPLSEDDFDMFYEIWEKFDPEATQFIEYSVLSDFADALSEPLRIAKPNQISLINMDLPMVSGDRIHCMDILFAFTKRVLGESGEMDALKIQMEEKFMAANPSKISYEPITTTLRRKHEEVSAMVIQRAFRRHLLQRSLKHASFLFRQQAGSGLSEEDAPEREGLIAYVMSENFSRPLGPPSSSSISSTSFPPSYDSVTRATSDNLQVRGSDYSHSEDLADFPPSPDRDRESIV
Sequence of Sodium channel protein type 9 subunit alpha (Q15858 whole entry): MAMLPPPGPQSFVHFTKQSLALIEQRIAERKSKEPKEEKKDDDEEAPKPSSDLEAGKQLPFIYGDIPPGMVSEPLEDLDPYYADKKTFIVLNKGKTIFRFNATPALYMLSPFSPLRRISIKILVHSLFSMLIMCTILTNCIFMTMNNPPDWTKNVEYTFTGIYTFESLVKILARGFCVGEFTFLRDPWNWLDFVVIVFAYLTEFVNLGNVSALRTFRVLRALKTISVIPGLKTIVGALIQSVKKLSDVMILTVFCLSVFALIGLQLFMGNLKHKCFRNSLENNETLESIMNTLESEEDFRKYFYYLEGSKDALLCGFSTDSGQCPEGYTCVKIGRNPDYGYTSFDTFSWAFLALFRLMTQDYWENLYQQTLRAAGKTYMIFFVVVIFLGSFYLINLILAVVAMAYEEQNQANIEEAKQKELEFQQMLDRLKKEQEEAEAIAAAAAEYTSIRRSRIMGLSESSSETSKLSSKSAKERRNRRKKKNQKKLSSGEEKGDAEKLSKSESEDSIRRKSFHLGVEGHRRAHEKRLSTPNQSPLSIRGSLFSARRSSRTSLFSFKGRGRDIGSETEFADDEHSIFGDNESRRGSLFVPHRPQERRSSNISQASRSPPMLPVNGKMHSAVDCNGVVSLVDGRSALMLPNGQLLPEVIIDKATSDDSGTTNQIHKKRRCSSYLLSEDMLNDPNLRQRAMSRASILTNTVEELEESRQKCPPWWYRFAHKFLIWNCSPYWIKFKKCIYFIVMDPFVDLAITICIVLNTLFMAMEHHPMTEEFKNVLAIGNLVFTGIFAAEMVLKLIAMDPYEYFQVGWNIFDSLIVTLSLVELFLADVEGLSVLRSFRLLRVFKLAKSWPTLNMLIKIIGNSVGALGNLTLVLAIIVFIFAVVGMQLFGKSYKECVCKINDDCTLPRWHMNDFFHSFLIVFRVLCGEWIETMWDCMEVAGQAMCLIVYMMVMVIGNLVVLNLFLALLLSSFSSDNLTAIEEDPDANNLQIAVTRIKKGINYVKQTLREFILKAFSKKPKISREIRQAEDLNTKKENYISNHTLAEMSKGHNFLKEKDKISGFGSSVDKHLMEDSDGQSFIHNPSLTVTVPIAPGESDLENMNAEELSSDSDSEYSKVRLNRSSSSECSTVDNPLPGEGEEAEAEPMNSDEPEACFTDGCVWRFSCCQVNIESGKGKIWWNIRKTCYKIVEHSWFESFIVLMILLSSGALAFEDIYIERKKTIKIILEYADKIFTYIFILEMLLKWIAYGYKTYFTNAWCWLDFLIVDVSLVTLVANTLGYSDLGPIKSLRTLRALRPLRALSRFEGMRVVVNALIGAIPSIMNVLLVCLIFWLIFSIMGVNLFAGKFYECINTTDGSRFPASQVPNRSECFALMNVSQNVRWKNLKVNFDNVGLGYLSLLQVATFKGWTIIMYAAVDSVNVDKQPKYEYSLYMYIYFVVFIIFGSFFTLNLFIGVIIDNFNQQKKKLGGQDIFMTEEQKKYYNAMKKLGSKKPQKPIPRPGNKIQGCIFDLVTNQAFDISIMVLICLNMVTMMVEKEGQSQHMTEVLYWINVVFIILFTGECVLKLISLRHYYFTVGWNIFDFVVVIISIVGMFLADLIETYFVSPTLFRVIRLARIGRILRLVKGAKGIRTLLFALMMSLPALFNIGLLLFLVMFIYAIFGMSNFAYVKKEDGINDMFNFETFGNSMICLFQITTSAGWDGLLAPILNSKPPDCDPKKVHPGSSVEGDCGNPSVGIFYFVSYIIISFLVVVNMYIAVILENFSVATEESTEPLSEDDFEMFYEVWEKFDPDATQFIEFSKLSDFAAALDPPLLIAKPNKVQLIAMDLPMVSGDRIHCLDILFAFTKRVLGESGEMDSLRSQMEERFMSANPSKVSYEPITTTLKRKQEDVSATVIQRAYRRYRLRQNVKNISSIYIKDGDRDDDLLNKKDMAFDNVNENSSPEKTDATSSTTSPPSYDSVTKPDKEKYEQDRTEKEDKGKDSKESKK
T2 sequence (P08684 whole entry): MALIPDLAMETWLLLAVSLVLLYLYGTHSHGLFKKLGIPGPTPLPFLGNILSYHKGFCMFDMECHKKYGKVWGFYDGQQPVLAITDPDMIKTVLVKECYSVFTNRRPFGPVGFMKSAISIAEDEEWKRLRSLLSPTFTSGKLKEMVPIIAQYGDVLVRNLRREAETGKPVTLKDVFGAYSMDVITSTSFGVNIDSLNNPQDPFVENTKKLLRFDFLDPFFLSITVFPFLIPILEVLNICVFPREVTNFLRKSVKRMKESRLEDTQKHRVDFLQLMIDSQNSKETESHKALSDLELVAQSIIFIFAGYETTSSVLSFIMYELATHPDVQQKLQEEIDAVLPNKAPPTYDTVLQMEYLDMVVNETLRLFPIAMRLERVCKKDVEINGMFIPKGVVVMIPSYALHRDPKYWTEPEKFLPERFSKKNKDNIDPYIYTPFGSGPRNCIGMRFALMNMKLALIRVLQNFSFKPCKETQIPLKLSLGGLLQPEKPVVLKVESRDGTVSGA

Structure (SMILES)	IC50 [1] [µM]	clearance [2] [L/h/kg]	microsomal CLint at 1 µM [3] [µL/min/mg]	clearance [4] [L/h/kg]	CL free (Canis familiaris) [L/h/kg]	activity at 10 µM (PXR (NR1I2)) [%]	microsomal CLint at 1 µM [5] [µL/min/mg]	CL free (Rattus norvegicus) [L/h/kg]	IC50 [6] [µM]	IC50 (Cytochrome P450 3A4 [7]) [µM]	Activity (Cytochrome P450 3A4 [8]) [%]	solubility thermodynamic at 48 h [9] [µM]	microsomal CLint [10] [µL/min/mg]
COc1cc(-c2cccc(F)c2)c(Cl)cc1-c1[nH]c(=O)cc2cc(S(=O)(=O)Nc3ccon3)ccc12	0.82	2.1	18	0.82	510	27	< 14	1500					
COc1cc(-c2cccc(F)c2)c(Cl)cc1-c1nn(C)c(=O)c2cc(S(=O)(=O)Nc3ccon3)ccc12		2.1	25	0.11	31	54	16	620	0.12				
COc1cc(-c2cc(F)cc(F)c2)c(F)cc1-c1nccc2cc(S(=O)(=O)Nc3ccon3)ccc12	> 10		< 14			47	30		0.04				
COc1cc(-c2cccc(F)c2)c(Cl)cc1-c1ncnc2cc(S(=O)(=O)Nc3ccon3)ccc12			58	0.12	25	59	21						
COc1cc(-c2cc(F)cc(F)c2)ccc1-c1nccc2cc(S(=O)(=O)Nc3ccon3)ccc12						38							
COc1cc(-c2cccc(F)c2)c(Cl)cc1-c1nccc2cc(S(=O)(=O)Nc3cccnn3)ccc12			29			52	< 14			> 27			
COc1cc(-c2cccc(F)c2)c(Cl)cc1-c1c(=O)n(C)cc2cc(S(=O)(=O)Nc3ccon3)ccc12	> 10		21			69	< 14						
COc1cc(-c2cccc(C)c2)c(F)cc1-c1nccc2cc(S(=O)(=O)Nc3ccon3)ccc12	> 10		34			54	36		0.047				
COc1cc(-c2cc(F)cc(F)c2)c(C#N)cc1-c1nccc2cc(S(=O)(=O)Nc3ccon3)ccc12						54			0.14				
COc1cc(-c2ccc(C(F)(F)F)cc2)c(F)cc1-c1nccc2cc(S(=O)(=O)Nc3ccon3)ccc12	> 10		< 14			0	< 14						
COc1cc(-c2cccc(F)c2)c(Cl)cc1-c1nccc2cc(S(=O)(=O)Nc3ncon3)ccc12		1.6	20	0.17	154	10	< 14	940	0.047	> 27			
COc1cc(-c2cccc(F)c2)c(Cl)cc1-c1nccc2cc(S(=O)(=O)Nc3ccon3)ccc12	> 10	0.047	18	0.003	1.6 to 1.9	68	< 14	42	0.049 to 0.051	> 27	58		
COc1cc(-c2ccc(Cl)c(C)c2)c(F)cc1-c1nccc2cc(S(=O)(=O)Nc3ccon3)ccc12	> 10		21			1	35						
COc1cc(-c2cccc(F)c2)c(Cl)cc1-c1nccc2cc(S(=O)(=O)Nc3ncco3)ccc12	> 10		98			38	46			> 27			
COc1cc(-c2cccc(C(F)(F)F)c2)c(C#N)cc1-c1nccc2cc(S(=O)(=O)Nc3ccon3)ccc12						5			0.028				
COc1cc(-c2cccc(Cl)c2)c(F)cc1-c1nccc2cc(S(=O)(=O)Nc3ccon3)ccc12			34			34	36						
COc1cc(C(F)(F)F)ccc1-c1ncnc2cc(S(=O)(=O)Nc3nccs3)ccc12	> 30			0.013	12			27		> 50	128		
COc1cc(-c2cccc(F)c2)c(Cl)cc1-c1c(N)nnc2cc(S(=O)(=O)Nc3ccon3)ccc12	0.14		< 14			95	< 14						
COc1cc(-c2cc(F)cnc2OC)c(F)cc1-c1nccc2cc(S(=O)(=O)Nc3ccon3)ccc12	> 10		21			151	< 14						
COc1cc(-c2cccc(F)c2)ccc1-c1nccc2cc(S(=O)(=O)Nc3ccncn3)ccc12	> 30	1.7	< 14	0.049	9.1		< 14	390	0.15	1.3	12	344 (≈ 167 µg/mL)	< 14
COc1cc(-c2cccc(C(F)(F)F)c2)ccc1-c1nccc2cc(S(=O)(=O)Nc3ccon3)ccc12						7			0.061				
COc1cc(C(F)(F)F)ccc1-c1nccc2cc(S(=O)(=O)Nc3ccncn3)ccc12	> 30	0.26		0.055	1.6			11	0.73	7.2	177		
COc1cc(-c2cccc(F)c2)c(Cl)cc1-c1nccc2cc(S(=O)(=O)Nc3ncccn3)ccc12	> 10		32			31	< 14		0.12	> 27			
COc1cc(-c2cccc(F)c2)c(Cl)cc1-c1nccc2cc(S(=O)(=O)Nc3ccncn3)ccc12	> 10		< 14			24	< 14		0.065	> 27			
COc1cc(-c2cccc(F)c2)c(Cl)cc1-c1ncc(O)c2cc(S(=O)(=O)Nc3ccon3)ccc12			28	0.13	140	28	15						
COc1cc(-c2cccc(F)c2)c(Cl)cc1-c1nccc2cc(S(=O)(=O)Nc3ncns3)ccc12	1.5		< 14			5.9	< 14			0.8			
